ChEMBL document CHEMBL1146217, “Growth inhibition of Mycobacterium bovis, Mycobacterium tuberculosis and Mycobacterium avium in vitro: effect of 1-beta-D-2'-arabinofuranosyl and 1-(2'-deoxy-2'-fluoro-beta-D-2'-ribofuranosyl) pyrimidine nucleoside analogs” (J Med Chem, 2007)
≈ marks a conversion by molar mass, not a printed value.

Key:
[1] = test system: Mycobacterium avium; assay: Antimycobacterial activity against Mycobacterium avium ATCC 25291 at 100 ug/mL by microplate Alamar blue assay; type: functional
In short: (§1)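 MABA with M. bovis BCG, M. tuberculosis H37Ra or M. avium ATCC 25291. DMSO stocks (10 mg/mL) diluted in 7H9GC; final inoculum 2.5 × 10⁵ CFU/mL. Incubated 6 days, then alamar blue plus Tween 80 added and read by fluorescence after about 24 h. […]. Tested in triplicate at 100, 50, 10 and 1 µg/mL; two experiments, mean reported.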

[2] = test system: Mycobacterium tuberculosis; assay: Antimycobacterial activity against Mycobacterium tuberculosis H37Ra at 100 ug/mL by microplate Alamar blue assay; type: functional; in short: as §1
[3] = test system: Mycobacterium tuberculosis; assay: Antimycobacterial activity against Mycobacterium tuberculosis H37Ra at 50 ug/mL by microplate Alamar blue assay; type: functional; in short: as §1
[4] = test system: Mycobacterium avium; assay: Antimycobacterial activity against Mycobacterium avium ATCC 25291 at 50 ug/mL by microplate Alamar blue assay; type: functional; in short: as §1
[5] = test system: Salmonella typhimurium; assay: Antibacterial activity against Salmonella Typhimurium after 16 to 20 hrs by broth microdilution method; type: functional, Salmonella enterica subsp. enterica serovar Typhimurium; details: Salmonella enterica
In short: (§2)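 Broth microdilution MIC. Exponentially growing bacteria diluted in sterile liquid medium to a final inoculum of 1 × 10⁴ CFU/mL. Cultured with compound dilutions for 16-20 h; compounds tested at 100, 50, 10 and 1 µg/mL. MIC taken as the concentration giving 100% inhibition of bacterial growth.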

[6] = test system: Klebsiella aerogenes; assay: Antibacterial activity against Enterobacter aerogenes after 16 to 20 hrs by broth microdilution method; type: functional; details: Klebsiella aerogenes; in short: as §2
[7] = test system: Listeria monocytogenes; assay: Antibacterial activity Listeria monocytogenes ATCC 15313 after 16 to 20 hrs by broth microdilution method; type: functional; details: for MIC: Listeria monocytogenes, ATCC 15313; in short: as §2
[8] = test system: Mycobacterium tuberculosis; assay: Antimycobacterial activity against Mycobacterium tuberculosis H37Ra at 1ug/mL by microplate Alamar blue assay; type: functional; in short: as §1
[9] = test system: Mycobacterium tuberculosis; assay: Antimycobacterial activity against Mycobacterium tuberculosis H37Ra at 10 ug/mL by microplate Alamar blue assay; type: functional; in short: as §1
[10] = test system: Staphylococcus aureus; assay: Antibacterial activity against Staphylococcus aureus ATCC 25923 after 16 to 20 hrs by broth microdilution method; type: functional; details: for MIC: Staphylococcus aureus, ATCC 25923; in short: as §2
[11] = test system: Proteus vulgaris; assay: Antibacterial activity against Proteus vulgaris ATCC 49132 after 16 to 20 hrs by broth microdilution method; type: functional; in short: as §2
[12] = test system: Mycobacterium tuberculosis; assay: Antimycobacterial activity against Mycobacterium tuberculosis H37Ra by microplate Alamar blue assay; type: functional
In short: (§3)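 Same alamar blue microplate setup (7H9GC, 2.5 × 10⁵ CFU/mL, 6 days, then dye read after about 24 h), using 2-fold compound dilutions. MIC90 is the lowest concentration giving about 90% inhibition relative to bacteria-only wells after background subtraction. Visual MIC is the lowest concentration preventing the blue-to-pink change.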

[13] = test system: Escherichia coli; assay: Antibacterial activity against Escherichia coli ATCC 25922 after 16 to 20 hrs by broth microdilution method; type: functional; details: Escherichia coli, ATCC 25922; in short: as §2
[14] = test system: Mycobacterium avium; assay: Antimycobacterial activity against Mycobacterium avium ATCC 25291 by microplate Alamar blue assay; type: functional; in short: as §3
[15] = Toxicity against human foreskin fibroblast cells after 3 days by MTT test; type: cell-based
In short: (§4)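 MTT viability assay. Vero or HFF cells seeded at 2.5 × 10⁵ cells/well and left to attach 6-8 h. Exposed to compound at 100, 50, 25, 12.5, 6.3 and 1.5 µg/mL for 3 days at 37 °C, with a DMSO control. MTT added for 4 h, then solubilized overnight; absorbance read at 560-650 nm.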

[16] = test system: Staphylococcus epidermidis; assay: Antibacterial activity against Staphylococcus epidermidis ATCC 14990 after 16 to 20 hrs by broth microdilution method; type: functional; details: for MIC: Staphylococcus epidermidis, ATCC 14990; in short: as §2
[17] = test system: Streptococcus pyogenes; assay: Antibacterial activity Streptococcus pyogenes ATCC 19615 after 16 to 20 hrs by broth microdilution method; type: functional; details: for MIC: Streptococcus pyogenes, ATCC 19615; in short: as §2
[18] = test system: Vero; assay: Toxicity against Vero cells after 3 days by MTT test; type: cell-based; details: chlorocebus sabaeus, 72 h; in short: as §4
[19] = test system: Streptococcus pneumoniae; assay: Antibacterial activity Streptococcus pneumoniae ATCC 49619 after 16 to 20 hrs by broth microdilution method; type: functional; details: for MIC: Streptococcus pneumoniae, ATCC 49619; in short: as §2
[20] = test system: Enterococcus faecalis; assay: Antibacterial activity Enterococcus faecalis ATCC 29212 after 16 to 20 hrs by broth microdilution method; type: functional; details: for MIC: Enterococcus faecalis, ATCC 29212; in short: as §2
[21] = test system: Bacillus subtilis; assay: Antibacterial activity against Bacillus subtilis ATCC 6633 after 16 to 20 hrs by broth microdilution method; type: functional; details: Bacillus subtilis, ATCC 6633; in short: as §2
[22] = test system: Pseudomonas aeruginosa; assay: Antibacterial activity against Pseudomonas aeruginosa […] after 16 to 20 hrs by broth microdilution method; type: functional; details: Pseudomonas aeruginosa, ATCC 13048; in short: as §2

Compound `O=c1[nH]c(=O)n([C@@H]2O[C@H](CO)[C@@H](O)[C@@H]2O)cc1C(O)C(Br)Br` (some centres undefined) has an inhibition at 100 µg/mL [1] of 0% and an inhibition at 100 µg/mL [2] of 0%.
Work on `O=c1[nH]c(=O)n([C@@H]2O[C@H](CO)[C@@H](O)[C@@H]2O)cc1Br` yielded an inhibition at 100 µg/mL [1] of 0% and an inhibition at 100 µg/mL [2] of 0%.
In the case of `Cc1cn([C@@H]2O[C@H](CO)[C@@H](O)[C@@H]2O)c(=O)[nH]c1=S`, the inhibition at 100 µg/mL [1] is reported as 0% and the inhibition at 100 µg/mL [2] is reported as 0%.
With `CCCCCCCCCCC#Cc1cn([C@@H]2O[C@H](CO)[C@@H](O)[C@H]2F)c(=O)[nH]c1=O` the inhibition at 50 µg/mL [3] was 100%, the inhibition at 50 µg/mL [4] was 50% and the MIC [5] was over 100 µg/mL. The MIC [6] was over 100 µg/mL, the inhibition at 100 µg/mL [1] was 100% and the Inhibition [7] was 100%. The MIC [7] was 100 µg/mL (≈ 244 µM), the inhibition at 1 µg/mL [8] was 70% and the inhibition at 10 µg/mL [9] was 100%. It also gave an Inhibition [10] of 100%, an MIC [10] of 100 µg/mL (≈ 244 µM) and an MIC [11] of over 100 µg/mL. It also gave an inhibition at 100 µg/mL [2] of 100%, an MIC90 [12] of 1 µg/mL (≈ 2.44 µM) and an MIC [13] of over 100 µg/mL. It also gave an MIC90 [14] of 50 µg/mL (≈ 122 µM), a CC50 at 72 h [15] of over 100 µg/mL and an Inhibition [16] of 100%. For the same compound, the MIC [16] was 100 µg/mL (≈ 244 µM), the Inhibition [17] was 100% and the MIC [17] was 100 µg/mL (≈ 244 µM). It also gave a CC10 [18] of over 100 µg/mL, an Inhibition [19] of 100% and an MIC [19] of 100 µg/mL (≈ 244 µM). The Inhibition [20] was 100%, the MIC [20] was 100 µg/mL (≈ 244 µM) and the MIC [21] was over 100 µg/mL. The MIC [22] was over 100 µg/mL.
Work on `CCCCCCCCCCCCC#Cc1cn([C@@H]2O[C@H](CO)[C@@H](O)[C@@H]2O)c(=O)[nH]c1=O` yielded an inhibition at 50 µg/mL [3] of 100%, an inhibition at 100 µg/mL [1] of 0% and an inhibition at 10 µg/mL [9] of 50%. The inhibition at 100 µg/mL [2] was 100%, the MIC90 [12] was 10 µg/mL (≈ 22.9 µM) and the CC50 at 72 h [15] was over 100 µg/mL. The CC10 [18] was over 100 µg/mL.
Compound `CCCCCCCCCCCCC#Cc1cn([C@@H]2O[C@H](CO)[C@@H](O)[C@H]2F)c(=O)[nH]c1=O` has an inhibition at 50 µg/mL [3] of 100%, an MIC [5] of over 100 µg/mL and an MIC [6] of over 100 µg/mL. The inhibition at 100 µg/mL [1] was 20%, the MIC [7] was over 100 µg/mL and the inhibition at 10 µg/mL [9] was 50%. It also gave an Inhibition [10] of 100%, an MIC [10] of 100 µg/mL (≈ 228 µM) and an MIC [11] of over 100 µg/mL. For the same compound, the inhibition at 100 µg/mL [2] was 100%, the MIC90 [12] was 10 µg/mL (≈ 22.8 µM) and the MIC [13] was over 100 µg/mL. It also gave a CC50 at 72 h [15] of over 100 µg/mL, an Inhibition [16] of 100% and an MIC [16] of 100 µg/mL (≈ 228 µM). It also gave an MIC [17] of over 100 µg/mL, a CC10 [18] of over 100 µg/mL and an MIC [19] of over 100 µg/mL. For the same compound, the MIC [20] was over 100 µg/mL, the MIC [21] was over 100 µg/mL and the MIC [22] was over 100 µg/mL.
With `CCCc1ccc(C#Cc2cn([C@@H]3O[C@H](CO)[C@@H](O)[C@@H]3O)c(=O)[nH]c2=O)cc1` the inhibition at 50 µg/mL [3] was 50%, the inhibition at 100 µg/mL [1] was 25% and the inhibition at 100 µg/mL [2] was 100%. For the same compound, the MIC90 [12] was 100 µg/mL (≈ 259 µM), the CC50 at 72 h [15] was over 100 µg/mL and the CC10 [18] was over 100 µg/mL.
`CCOC(=O)/C=C/c1cn([C@@H]2O[C@H](CO)[C@@H](O)[C@H]2F)c(=O)[nH]c1=O` gave an inhibition at 100 µg/mL [1] of 0% and an inhibition at 100 µg/mL [2] of 0%.
Compound `CCOC(=O)C(Cl)C(O)c1cn([C@@H]2O[C@H](CO)[C@@H](O)[C@H]2F)c(=O)[nH]c1=O` (some centres undefined) has an inhibition at 100 µg/mL [1] of 0% and an inhibition at 100 µg/mL [2] of 0%.
Work on `CCOC(=O)C(Br)C(O)c1cn([C@@H]2O[C@H](CO)[C@@H](O)[C@H]2F)c(=O)[nH]c1=O` (some centres undefined) yielded an inhibition at 100 µg/mL [1] of 0% and an inhibition at 100 µg/mL [2] of 0%.
For `O=c1[nH]c(=O)n([C@@H]2O[C@H](CO)[C@@H](O)[C@H]2F)cc1Br`, the inhibition at 100 µg/mL [1] was 0% and the inhibition at 100 µg/mL [2] was 0%.
`O=C(O)/C=C/c1cn([C@@H]2O[C@H](CO)[C@@H](O)[C@@H]2O)c(=O)[nH]c1=O` showed an inhibition at 100 µg/mL [1] of 0% and an inhibition at 100 µg/mL [2] of 0%.
`COC(CI)c1cn([C@@H]2O[C@H](CO)[C@@H](O)[C@@H]2O)c(=O)[nH]c1=O` (some centres undefined) showed an inhibition at 100 µg/mL [1] of 0% and an inhibition at 100 µg/mL [2] of 0%.
`CCCCCC#Cc1cn([C@@H]2O[C@H](CO)[C@@H](O)[C@@H]2O)c(=O)[nH]c1=O` gave an inhibition at 100 µg/mL [1] of 0% and an inhibition at 100 µg/mL [2] of 25%.
In the case of `CCCCCCCCC#Cc1cn([C@@H]2O[C@H](CO)[C@@H](O)[C@@H]2O)c(=O)[nH]c1=O`, the inhibition at 50 µg/mL [3] is reported as 50%, the inhibition at 100 µg/mL [1] is reported as 50% and the inhibition at 10 µg/mL [9] is reported as 10%. The inhibition at 100 µg/mL [2] was 100%, the MIC90 [12] was 100 µg/mL (≈ 263 µM) and the CC50 at 72 h [15] was over 100 µg/mL. The CC10 [18] was over 100 µg/mL.
